Source: ChEMBL document CHEMBL1149691, “Identification of a novel class of selective Tpl2 kinase inhibitors: 4-Alkylamino-[1,7]naphthyridine-3-carbonitriles” (Bioorg Med Chem, 2007)
Active and inactive are the calls of the source. The calls are words filed in the database; no cut-off is given here.

Key:
[1] = Inhibition of Tpl2 kinase assessed as MEK phosphorylation by ELISA; set-up: species or system Homo sapiens
In short: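 Tpl2 (0.4 nM) incubated with 35 nM GST-MEK1 substrate and 50 µM ATP in pH 7.2 Mops buffer with MgCl2, DTT, β-glycerophosphate, EGTA and orthovanadate, 1 h at 30 °C, 1% DMSO final; stopped with EDTA. GST-MEK1 captured on anti-GST plates, phospho-Ser217/221 detected by anti-phospho-MEK1 and Eu-labelled secondary (DELFIA); IC50 by curve fitting.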

[2] = test system: Monocyte; experiment: Inhibition of LPS-induced TNFalpha production in human monocytes; format: functional, cell-based
In short: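 Monocytes enriched from buffy coat by antibody-cocktail negative selection and two Histopaque-1077 separations, plated at 800,000 cells/well in RPMI/0.5% FBS at 37 °C/5% CO2. Compounds in DMSO added 30 min before LPS at 10 ng/mL, ~3 h incubation; supernatant TNF-α by ELISA or electrochemiluminescence.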

[3] = test system: Blood; experiment: Inhibition of LPS-induced TNFalpha production in human blood; format: functional, tissue-based
In short: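 Heparinized blood from healthy male volunteers diluted 1–5 in RPMI/3% FCS at 37 °C; compounds (in DMSO, 1.0% final) added 30 min before LPS at 10 ng/mL, ~3 h incubation. Plasma TNF-α measured by ELISA or electrochemiluminescence.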

[4] = target: Epidermal growth factor receptor (Homo sapiens, UniProt P00533); experiment: Inhibition of EGFR kinase autophosphorylation in A431 cells
[5] = Clearance in Sprague-Dawley rat; format: ADME, organism-based; details: in vivo
[6] = test system: Mus musculus; experiment: Inhibition of LPS-induced TNFalpha production in C57B1/6 mouse at 25 mg/kg, ip; format: functional; details: C57B1/6, ip, route intraperitoneal
In short: (§1)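 Female C57Bl/6 mice, 8–10 weeks old; compound (10 or 25 mg/kg) or vehicle given ip, then 1 h later LPS plus D-galactosamine in PBS ip (2 and […] final). Mice euthanized with CO2 1.5 h after challenge and bled by cardiac puncture; serum TNF-α compared with vehicle.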

[7] = Bioavailability in Sprague-Dawley rat; format: ADME, organism-based; details: in vivo
[8] = Inhibition of MEK; set-up: species or system Homo sapiens
[9] = target: T1, MAP kinase p38 (Homo sapiens, UniProt O15264+Q15759+Q16539+P53778); experiment: Inhibition of p38 kinase; format: protein assay
[10] = target: T2, Proto-oncogene tyrosine-protein kinase Src (Homo sapiens, UniProt P12931); experiment: Inhibition of Src kinase at 40 uM
[11] = species: Homo sapiens; experiment: Inhibition of CAMK2 at 40 uM
[12] = target: MAP kinase-activated protein kinase 2 (Homo sapiens) (UniProt P49137); experiment: Inhibition of MK2 at 40 uM
[13] = Inhibition of PKA; set-up: species or system Homo sapiens
[14] = target: Protein kinase C (PKC); experiment: Inhibition of PKC; set-up: species or system Homo sapiens
[15] = Inhibition of S6 kinase; set-up: species or system Homo sapiens
[16] = target: T1, MAP kinase p38; experiment: Inhibition of P-p38 kinase in human monocytes; format: cell-based
[17] = test system: Mus musculus; experiment: Inhibition of LPS-induced TNFalpha production in C57B1/6 mouse at 10 mg/kg, ip; format: functional; details: C57B1/6, ip, route intraperitoneal; in short: as §1
[18] = target: T2, Proto-oncogene tyrosine-protein kinase Src; experiment: Inhibition of Src kinase
[19] = target: T1, MAP kinase p38; experiment: Inhibition of P-p38 kinase in human monocytes at 40 uM; format: cell-based

Epidermal growth factor receptor, sequence (P00533 whole entry): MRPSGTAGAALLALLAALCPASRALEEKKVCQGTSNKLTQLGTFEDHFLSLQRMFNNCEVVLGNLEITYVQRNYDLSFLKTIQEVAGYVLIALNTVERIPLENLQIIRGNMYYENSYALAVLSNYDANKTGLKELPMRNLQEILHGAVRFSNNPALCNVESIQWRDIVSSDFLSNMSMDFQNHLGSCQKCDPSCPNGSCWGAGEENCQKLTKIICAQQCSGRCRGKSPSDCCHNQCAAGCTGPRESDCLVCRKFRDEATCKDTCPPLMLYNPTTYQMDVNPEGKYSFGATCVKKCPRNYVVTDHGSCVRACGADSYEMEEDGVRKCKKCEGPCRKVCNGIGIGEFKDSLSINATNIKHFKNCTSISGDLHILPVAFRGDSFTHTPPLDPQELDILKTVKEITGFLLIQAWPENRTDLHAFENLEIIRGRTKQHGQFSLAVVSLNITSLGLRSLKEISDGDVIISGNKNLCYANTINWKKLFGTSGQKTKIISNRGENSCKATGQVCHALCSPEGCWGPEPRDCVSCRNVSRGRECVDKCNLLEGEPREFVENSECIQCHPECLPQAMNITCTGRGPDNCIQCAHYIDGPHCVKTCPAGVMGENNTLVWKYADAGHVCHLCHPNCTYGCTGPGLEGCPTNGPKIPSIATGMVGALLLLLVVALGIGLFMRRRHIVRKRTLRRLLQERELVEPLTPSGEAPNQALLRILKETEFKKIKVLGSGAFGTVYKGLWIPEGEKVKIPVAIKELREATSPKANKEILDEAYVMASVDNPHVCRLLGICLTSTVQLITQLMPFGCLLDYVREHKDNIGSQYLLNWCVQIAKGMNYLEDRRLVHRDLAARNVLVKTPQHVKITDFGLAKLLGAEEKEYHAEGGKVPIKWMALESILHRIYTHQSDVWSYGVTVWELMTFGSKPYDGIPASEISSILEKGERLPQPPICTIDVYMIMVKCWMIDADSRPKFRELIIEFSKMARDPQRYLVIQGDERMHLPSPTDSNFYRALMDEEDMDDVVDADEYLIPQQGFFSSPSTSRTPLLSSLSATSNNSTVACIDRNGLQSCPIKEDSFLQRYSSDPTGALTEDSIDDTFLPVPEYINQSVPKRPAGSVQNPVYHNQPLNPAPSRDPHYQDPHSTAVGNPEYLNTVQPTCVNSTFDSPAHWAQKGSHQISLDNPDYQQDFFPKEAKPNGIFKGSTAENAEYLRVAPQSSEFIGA
T2 sequence (P12931 2-536 limits assumed): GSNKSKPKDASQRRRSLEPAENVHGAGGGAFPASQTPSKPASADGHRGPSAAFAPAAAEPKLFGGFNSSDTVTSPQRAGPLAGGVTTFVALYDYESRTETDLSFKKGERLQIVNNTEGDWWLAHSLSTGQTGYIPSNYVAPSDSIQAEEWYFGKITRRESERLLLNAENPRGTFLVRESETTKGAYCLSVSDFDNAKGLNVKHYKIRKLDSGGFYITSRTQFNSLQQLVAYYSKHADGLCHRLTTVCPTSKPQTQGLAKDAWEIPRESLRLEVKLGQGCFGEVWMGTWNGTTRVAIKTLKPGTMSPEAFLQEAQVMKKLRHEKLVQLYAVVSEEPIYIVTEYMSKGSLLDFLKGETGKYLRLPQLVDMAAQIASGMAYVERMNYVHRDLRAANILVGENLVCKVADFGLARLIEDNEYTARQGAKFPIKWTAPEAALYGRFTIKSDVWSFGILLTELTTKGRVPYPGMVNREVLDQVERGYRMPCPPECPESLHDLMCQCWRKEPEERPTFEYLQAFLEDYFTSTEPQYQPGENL
MAP kinase-activated protein kinase 2 (Homo sapiens), sequence (P49137 whole entry, looked up): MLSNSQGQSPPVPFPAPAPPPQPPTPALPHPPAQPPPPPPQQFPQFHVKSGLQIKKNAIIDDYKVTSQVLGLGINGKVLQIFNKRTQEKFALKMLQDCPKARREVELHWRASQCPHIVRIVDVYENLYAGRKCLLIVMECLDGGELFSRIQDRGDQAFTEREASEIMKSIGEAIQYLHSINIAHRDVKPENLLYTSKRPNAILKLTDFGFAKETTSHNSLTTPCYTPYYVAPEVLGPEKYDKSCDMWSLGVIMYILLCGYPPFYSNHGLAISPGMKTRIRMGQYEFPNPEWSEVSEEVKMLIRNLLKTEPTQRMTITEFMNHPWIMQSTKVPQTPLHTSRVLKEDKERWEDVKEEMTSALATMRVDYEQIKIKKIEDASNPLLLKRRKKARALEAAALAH

Question: With N#Cc1cnc2cnc(NC3CCCC3)cc2c1Nc1ccc(F)c(Cl)c1 as the molecule, how does the IC50 [1] read?
Answer: 7.6 µM

Question: Which results are given for C#CC(C)(C)Nc1c(C#N)cnc2cnc(NCc3cccnc3)cc12?
Answer: IC50 [1]: 0.27 µM; IC50 [2]: 2 µM; Activity [3]: inactive

Question: For N#Cc1cnc2ccc(NCc3ccc(S(N)(=O)=O)cc3)cc2c1NC1CCCC1, which IC50 [1] is on record?
Answer: 7.3 µM

Question: Which IC50 [1] does the source give for N#Cc1cnc2ccc(NCc3cccnc3)cc2c1Nc1ccc(F)c(Cl)c1 here?
Answer: 0.018 µM

Question: Which IC50 [1] does the source give for Cn1ccnc1CNc1ccc2ncc(C#N)c(NC3CCCC3)c2c1 here?
Answer: 3 µM

Question: For CC(C)(C)Nc1c(C#N)cnc2ccc(NCc3ccc(S(N)(=O)=O)cc3)cc12, which IC50 [1] is on record?
Answer: 7.3 µM

Question: For N#Cc1cnc2cnc(NCCN3CCOCC3)cc2c1Nc1ccc([N+](=O)[O-])cc1, which IC50 [1] is on record?
Answer: 7 µM

Question: For N#Cc1cnc2cnc(NCCN3CCOCC3)cc2c1Nc1cccc(C(N)=O)c1, which IC50 [1] is on record?
Answer: > 10 µM

Question: For CC(C)(C)Nc1c(C#N)cnc2cnc(NCc3cccnc3)cc12, which IC50 [1] is on record?
Answer: 0.63 µM

Question: What about the IC50 [4] of the same molecule?
Answer: > 40 µM

Question: And the IC50 [2]?
Answer: 0.6 µM

Question: And the IC50 [3]?
Answer: 4.2 µM

Question: And the clearance [5]?
Answer: 50 mL/min/kg

Question: With CS(=O)(=O)Nc1cccc(Nc2c(C#N)cnc3cnc(NCCN4CCOCC4)cc23)c1 as the molecule, how does the IC50 [1] read?
Answer: > 10 µM

Question: Which IC50 [1] does the source give for N#Cc1cnc2ccc(NCc3ccccc3)cc2c1NC1CCCC1 here?
Answer: 21 µM

Question: With N#Cc1cnc2cnc(NCCN3CCOCC3)cc2c1Nc1cccc(I)c1 as the molecule, how does the IC50 [1] read?
Answer: 7.1 µM

Question: For C[C@H](Nc1cc2c(N(C)C3CCCCCC3)c(C#N)cnc2cn1)c1ccccc1, which IC50 [1] is on record?
Answer: > 40 µM

Question: Which IC50 [1] does the source give for CC(C)(C)Nc1c(C#N)cnc2ccc(NCc3cccc(C#N)c3)cc12 here?
Answer: 1.7 µM

Question: With C[C@H](Nc1cc2c(NC3CCCCCC3)c(C#N)cnc2cn1)c1ccccc1 as the molecule, how does the IC50 [1] read?
Answer: 0.92 µM

Question: Which IC50 [1] does the source give for N#Cc1cnc2cnc(NCc3cccnc3)cc2c1NC1CCNCC1 here?
Answer: > 40 µM

Question: For N#Cc1cnc2ccc(NCc3cccc[n+]3[O-])cc2c1NC1CCCC1, which IC50 [1] is on record?
Answer: 1.3 µM

Question: With N#Cc1cnc2cnc(NCc3cccnc3)cc2c1NC1CC1 as the molecule, how does the IC50 [1] read?
Answer: 2.8 µM

Question: What about the IC50 [4] of the same molecule?
Answer: > 40 µM

Question: Which IC50 [1] does the source give for N#Cc1cnc2cnc(NCCN3CCOCC3)cc2c1Nc1ccc(F)cc1 here?
Answer: 10.7 µM

Question: With CC(C)(C)Nc1c(C#N)cnc2ccc(NCc3cccc[n+]3[O-])cc12 as the molecule, how does the IC50 [1] read?
Answer: 1.3 µM

Question: With N#Cc1cnc2ccc(NCCN3CCOCC3)cc2c1NC1CCCC1 as the molecule, how does the IC50 [1] read?
Answer: 19.7 µM

Question: Which IC50 [1] does the source give for C[C@@H](Nc1cc2c(Nc3ccc(F)c(Cl)c3)c(C#N)cnc2cn1)c1ccccc1 here?
Answer: 0.05 µM

Question: For N#Cc1cnc2cnc(NCc3cccnc3)cc2c1NC1CCCCC1, which IC50 [1] is on record?
Answer: 0.47 µM

Question: And the IC50 [4]?
Answer: > 40 µM

Question: And the IC50 [2]?
Answer: 0.5 µM

Question: And the IC50 [3]?
Answer: 4.7 µM

Question: With N#Cc1cnc2ccc(NCc3cccnc3)cc2c1NC1CCCCCC1 as the molecule, how does the IC50 [1] read?
Answer: 2.6 µM

Question: For CC(C)(C)Nc1cc2c(Nc3ccc(F)c(Cl)c3)c(C#N)cnc2cn1, which IC50 [1] is on record?
Answer: > 40 µM

Question: Which IC50 [1] does the source give for Cn1ccnc1CNc1ccc2ncc(C#N)c(NC(C)(C)C)c2c1 here?
Answer: 3 µM

Question: Which IC50 [1] does the source give for N#Cc1cnc2cnc(NCc3cccnc3)cc2c1Nc1ccccc1 here?
Answer: 0.4 µM

Question: And the IC50 [4]?
Answer: < 5 µM

Question: What about the IC50 [2] of the same molecule?
Answer: 1.1 µM

Question: What about the IC50 [3] of the same molecule?
Answer: 20 µM

Question: With N#Cc1cnc2cnc(NCCN3CCOCC3)cc2c1Nc1cccc(C(=O)O)c1 as the molecule, how does the IC50 [1] read?
Answer: > 10 µM

Question: Which results are given for N#Cc1cnc2ccc(NCc3c[nH]cn3)cc2c1Nc1ccc(F)c(Cl)c1?
Answer: IC50 [2]: 0.6 µM; inhibition in vivo at 25 mg/kg [6]: 71%; clearance [5]: 97 mL/min/kg; bioavailability [7]: 1%; IC50 [8]: 2.4 µM; IC50 [9]: 30 µM; Activity [10]: inactive; Activity [11]: inactive; Activity [12]: inactive; IC50 [13]: 5.84 µM; IC50 [14]: > 10 µM; IC50 [15]: > 10 µM; IC50 [16]: 2.11 µM

Question: For N#Cc1cnc2ccc(NCCN3CCOCC3)cc2c1Nc1ccc(Oc2ccccc2)cc1, which IC50 [1] is on record?
Answer: 0.25 µM

Question: Which IC50 [1] does the source give for N#Cc1cnc2cnc(NCc3cccnc3)cc2c1NC1CCCC1 here?
Answer: 0.32 µM

Question: What about the IC50 [4] of the same molecule?
Answer: > 40 µM

Question: And the IC50 [2]?
Answer: 0.6 µM

Question: And the IC50 [3]?
Answer: 7.7 µM

Question: And the clearance [5]?
Answer: 28 mL/min/kg

Question: Which IC50 [1] does the source give for CS(=O)(=O)c1cccc(CNc2ccc3ncc(C#N)c(NC4CCCC4)c3c2)c1 here?
Answer: 2.9 µM

Question: For N#Cc1cnc2cnc(NCCN3CCOCC3)cc2c1Nc1ccc(Oc2ccccc2)cc1, which IC50 [1] is on record?
Answer: 0.38 µM

Question: With N#Cc1cnc2cnc(NCCN3CCOCC3)cc2c1Nc1ccc(F)c(F)c1 as the molecule, how does the IC50 [1] read?
Answer: 3.6 µM

Question: Which results are given for N#Cc1cnc2cnc(NCc3cccnc3)cc2c1NC1CCCCCC1?
Answer: IC50 [1]: 0.16 µM; IC50 [4]: > 20 µM; IC50 [2]: 0.5 µM; IC50 [3]: 4.5 µM; inhibition in vivo at 10 mg/kg [17]: 86%; clearance [5]: 30 mL/min/kg; bioavailability [7]: 14%; IC50 [8]: > 40 µM; IC50 [18]: 38 µM; Activity [11]: inactive; Activity [12]: inactive; IC50 [13]: > 40 µM; IC50 [14]: > 40 µM; IC50 [15]: > 40 µM; Activity [19]: inactive

Question: With CCC(C)(C)Nc1c(C#N)cnc2cnc(NCc3cccnc3)cc12 as the molecule, how does the IC50 [1] read?
Answer: 0.36 µM

Question: And the IC50 [4]?
Answer: > 40 µM

Question: What about the IC50 [2] of the same molecule?
Answer: 0.8 µM

Question: And the IC50 [3]?
Answer: 4.5 µM

Question: For N#Cc1cnc2cnc(Nc3ccc(F)c(Cl)c3)cc2c1NC1CCCC1, which IC50 [1] is on record?
Answer: 8 µM

Question: With N#Cc1cnc2cnc(NCCN3CCOCC3)cc2c1Nc1cccc(Oc2ccccc2)c1 as the molecule, how does the IC50 [1] read?
Answer: 11.5 µM

Question: For N#Cc1cnc2cnc(NCCN3CCOCC3)cc2c1Nc1ccc(Nc2ccccc2)cc1, which IC50 [1] is on record?
Answer: 7.6 µM

Question: With CC(C)(C)Nc1c(C#N)cnc2ccc(NCc3cccc(S(C)(=O)=O)c3)cc12 as the molecule, how does the IC50 [1] read?
Answer: 2.9 µM

Question: With N#Cc1cnc2ccc(NCc3cccnc3)cc2c1NC1CCCC1 as the molecule, how does the IC50 [1] read?
Answer: 2.4 µM

Question: Which IC50 [1] does the source give for N#Cc1cnc2cnc(NCc3cccnc3)cc2c1Nc1ccc(F)c(Cl)c1 here?
Answer: 0.05 µM

Question: And the IC50 [2]?
Answer: 1.1 µM

Question: What about the IC50 [3] of the same molecule?
Answer: > 20 µM

Question: For N#Cc1cccc(CNc2ccc3ncc(C#N)c(NC4CCCC4)c3c2)c1, which IC50 [1] is on record?
Answer: 2.2 µM

Question: For N#Cc1cnc2ccc(NCc3ccn[nH]3)cc2c1NC1CCCC1, which IC50 [1] is on record?
Answer: 1.6 µM

Question: Which IC50 [1] does the source give for CC(C)(C)Nc1c(C#N)cnc2ccc(NCc3ccn[nH]3)cc12 here?
Answer: 1.6 µM

Question: Which IC50 [1] does the source give for N#Cc1cnc2ccc(NCCN3CCOCC3)cc2c1Nc1ccc(F)c(Cl)c1 here?
Answer: 1 µM

Question: For N#Cc1cnc2cnc(NC3CCCCCC3)cc2c1Nc1ccc(F)c(Cl)c1, which IC50 [1] is on record?
Answer: 5.2 µM

Question: With N#Cc1ccccc1CNc1ccc2ncc(C#N)c(NC3CCCC3)c2c1 as the molecule, how does the IC50 [1] read?
Answer: 1.7 µM
